# In ChEMBL document CHEMBL3098030, “Explorations of substituted urea functionality for the discovery of new activators of the heme-regulated inhibitor kinase” (J Med Chem, 2013):
# The source made the active and inactive calls. The rule behind the calls is not given here.
# Legend:
# [1] = Ratio of IC50 for human CRL2813 cells after 3 days by SRB assay in presence of HRI-targeting siRNA to IC50 for human CRL2813 cells after 3 days by SRB assay in presence of non-targeting siRNA; type: functional
# Summary of the method: (§1)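 CRL-2813 cells transiently transfected (Lipofectamine 2000) with HRI-targeting or non-targeting siRNA, then treated with compound dose range; proliferation by SRB after 3 days. IC50 calculated per siRNA condition; ratio is HRI-siRNA over non-targeting IC50. Triplicate, three independent experiments; mean±S.E.M.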
# [2] = molecular target: Eukaryotic translation initiation factor 2-alpha kinase 1 (Homo sapiens) (UniProt Q9BQI3); test: Activation of HRI in human CRL-2813-pBISA-DL(ATF-4) reporter cells assessed as eIF2alpha phosphorylation after 8 to 32 hrs by dual-luciferase reporter gene assay
# Summary of the method: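 Reporter CRL-2813-pBISA-DL(ATF-4) cells incubated with compounds for 8, 16 or 32 h. Firefly/renilla luciferase ratio measured by dual luciferase assay and normalized to vehicle-treated cells.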
# [3] = molecular target: Eukaryotic translation initiation factor 2-alpha kinase 1 (Homo sapiens) (UniProt Q9BQI3); test: Activation of HRI in human CRL-2813-pBISA-DL(ATF-4) reporter cells assessed as concentration required to obtain F-luciferase expression/R-luciferase expression ratio 3
# Summary of the method: (§2)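 Stably transfected CRL-2813-pBISA-DL(ATF-4) reporter cells treated with compounds in dose-response; firefly and renilla luciferases read by dual glow luciferase kit. Activity = firefly/renilla (F/R) ratio normalized to DMSO-treated wells (set at 1). Triplicate points fitted to logistic sigmoidal model by nonlinear least squares; C3X = concentration giving F/R = 3, Emax = maximal F/R.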
# [4] = Antiproliferative activity against human CRL2813 cells after 3 days by SRB assay in presence of HRI-targeting siRNA; type: functional, cell-based; conditions: CRL2813, 72 h; summary of the method: as §1
# [5] = Antiproliferative activity against human CRL2813 cells after 3 days by SRB assay in presence of non-targeting siRNA; type: functional, cell-based; conditions: CRL2813, 72 h; summary of the method: as §1
# [6] = Cytotoxicity against human CRL2813 cells after 5 days by SRB assay; type: functional, cell-based; conditions: CRL2813, 120 h
# Summary of the method: (§3)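 CRL-2813 melanoma or NIH/3T3 fibroblasts seeded in 96-well plates, exposed 5 days to 0.5–20 μM compound; fixed in cold 10% TCA, bound sulforhodamine B measured. % growth = 100×(T−T0)/(C−T0). IC50 derived; triplicate, three independent experiments.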
# [7] = molecular target: Eukaryotic translation initiation factor 2-alpha kinase 1 (Homo sapiens) (UniProt Q9BQI3); test: Activation of HRI in human CRL-2813-pBISA-DL(ATF-4) reporter cells assessed as reduction of ternary complex at 30 uM by dual-luciferase reporter gene assay relative to control; summary of the method: as §2
# [8] = molecular target: Eukaryotic translation initiation factor 2-alpha kinase 1 (Homo sapiens) (UniProt Q9BQI3); test: Activation of HRI in human CRL2813 cells assessed as reduction in cyclin D1 protein expression at 10 uM after 6 hrs by Western blotting analysis; type: cell-based
# Summary of the method: (§4)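 CRL-2813 melanoma cells grown in serum-containing medium without antibiotics to 70% confluence, treated 6 h (10 μM for CHOP/cyclin D1), lysed in M-PER on ice 30 min, protein by BCA. Equal protein on SDS-PAGE, probed with anti-pS51-eIF2α rabbit mAb, anti-total eIF2α mouse mAb, anti-CHOP, anti-cyclin D1, anti-actin. Three independent experiments.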
# [9] = molecular target: Eukaryotic translation initiation factor 2-alpha kinase 1 (Homo sapiens) (UniProt Q9BQI3); test: Activation of HRI in human CRL2813 cells assessed as eIF2alpha phosphorylation after 6 hrs by Western blotting analysis; type: cell-based; summary of the method: as §4
# [10] = Antiproliferative activity against human CRL2813 cells after 5 days by SRB assay in presence of HRI-targeting siRNA; type: functional, cell-based; conditions: CRL2813, 120 h
# [11] = Ratio of IC50 for human CRL2813 cells after 3 days by SRB assay in presence of HRI-targeting siRNA to IC50 for human CRL2813 cells after 3 days by SRB assay in presence of non-targeting siRNA
# [12] = Antiproliferative activity against human CRL2813 cells after 5 days by SRB assay in presence of non-targeting siRNA; type: functional, cell-based; conditions: CRL2813, 120 h
# [13] = molecular target: Eukaryotic translation initiation factor 2-alpha kinase 1 (Homo sapiens) (UniProt Q9BQI3); test: Activation of HRI in human CRL2813 cells assessed as reduction in cyclin D1 mRNA expression at 7.5 to 15 uM after 6 hrs by RT-PCR analysis; type: cell-based
# Summary of the method: (§5)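 CRL-2813 cells incubated with 7.5 or 15 μM compound for 6 h; CHOP and cyclin D1 mRNA measured by real-time PCR. Each run in triplicate, mean of three independent experiments ±S.E.M.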
# [14] = molecular target: Eukaryotic translation initiation factor 2-alpha kinase 1 (Homo sapiens) (UniProt Q9BQI3); test: Activation of HRI in human CRL2813 cells assessed as increase in CHOP mRNA expression at 7.5 to 15 uM after 6 hrs by RT-PCR analysis; type: cell-based; summary of the method: as §5
# MCF7 [15] = test: Antiproliferative activity against human MCF7 cells after 5 days by SRB assay in presence of non-targeting siRNA; type: functional, cell-based; conditions: MCF7, 120 h
# [16] = molecular target: Eukaryotic translation initiation factor 2-alpha kinase 1 (Homo sapiens) (UniProt Q9BQI3); test: Activation of HRI in human CRL-2813-pBISA-DL(ATF-4) reporter cells assessed as eIF2alpha phosphorylation after 10 hrs by dual-luciferase reporter gene assay in presence of siRNA relative to control
# Summary of the method: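 CRL-2813-pBISA-DL(ATF-4) reporter cells transiently transfected (Lipofectamine 2000) with HRI-targeting or non-targeting siRNA for 48 h, then treated with compounds or DMSO for 10 h. Firefly/renilla ratio by dual luciferase assay, normalized to vehicle. Triplicate, three independent experiments; mean±S.E.M.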
# [17] = molecular target: Eukaryotic translation initiation factor 2-alpha kinase 1 (Homo sapiens) (UniProt Q9BQI3); test: Activation of HRI in human CRL2813 cells assessed as increase in CHOP protein expression at 10 uM after 6 hrs by Western blotting analysis; type: cell-based; summary of the method: as §4
# MCF7 [18] = test: Antiproliferative activity against human MCF7 cells after 5 days by SRB assay in presence of HRI-targeting siRNA; type: functional, cell-based; conditions: MCF7, 120 h
# [19] = Selectivity ratio of IC50 for mouse NIH/3T3 cells to IC50 for human CRL2813 cells; type: ADME, cell-based; conditions: NIH/3T3 cells and CRL2813 cells, read-out: Ratio IC50
# NIH3T3 = test: Cytotoxicity against mouse NIH/3T3 cells after 5 days by SRB assay; type: cell-based; conditions: NIH3T3, 120 h; summary of the method: as §3
# Eukaryotic translation initiation factor 2-alpha kinase 1 (Homo sapiens), sequence (Q9BQI3 whole entry): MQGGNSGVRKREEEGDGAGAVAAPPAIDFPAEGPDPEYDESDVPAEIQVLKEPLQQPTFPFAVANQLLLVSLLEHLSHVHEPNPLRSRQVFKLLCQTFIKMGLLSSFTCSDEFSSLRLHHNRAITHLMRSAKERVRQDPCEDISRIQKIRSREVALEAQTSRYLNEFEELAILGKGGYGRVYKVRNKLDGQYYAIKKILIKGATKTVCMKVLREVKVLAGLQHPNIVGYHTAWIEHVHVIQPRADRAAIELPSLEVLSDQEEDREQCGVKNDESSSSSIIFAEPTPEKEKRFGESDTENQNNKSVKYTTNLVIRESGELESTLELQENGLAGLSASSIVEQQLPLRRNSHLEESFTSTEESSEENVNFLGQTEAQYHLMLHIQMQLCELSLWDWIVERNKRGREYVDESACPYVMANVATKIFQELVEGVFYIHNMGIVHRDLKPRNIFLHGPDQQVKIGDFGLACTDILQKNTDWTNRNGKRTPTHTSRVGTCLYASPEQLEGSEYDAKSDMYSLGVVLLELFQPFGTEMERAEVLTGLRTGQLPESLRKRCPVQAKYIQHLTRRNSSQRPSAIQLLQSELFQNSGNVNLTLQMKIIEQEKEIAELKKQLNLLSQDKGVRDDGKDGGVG
Compound,Ratio IC50 [1],Activity [2],Activity [3] [µM],IC50 [4] [µM],IC50 [5] [µM],IC50 [6] [µM],Ratio [7],Activity [8],Activity [9],IC50 [10] [µM],Ratio IC50 [11],IC50 [12] [µM],Activity [13],Activity [14],IC50 (MCF7 [15]) [µM],Activity [16],Activity [17],IC50 (MCF7 [18]) [µM],selectivity ratio [19],IC50 (NIH3T3) [µM]
O=C(Nc1cccc(C(F)(F)F)c1)N[C@H]1CC[C@H](Oc2cccc(F)c2)CC1,7,Active,2.6,29.9,4.3,2.4,7.23,–,–,–,–,–,–,–,–,–,–,–,–,–
O=C(Nc1cccc(C(F)(F)F)c1)N[C@H]1CC[C@H](Oc2ccccc2F)CC1,7,Active,3.2,21.9,2.8,2.45,7.98,–,–,–,–,–,–,–,–,–,–,–,–,–
O=C(Nc1cccc(C(F)(F)F)c1)N[C@H]1CC[C@@H](Oc2ccc(F)cc2)CC1,–,–,4.5,10.4,6,2.6,11.8,Active,Active,10.4,1.7,6,Active,Active,11.3,inactive,Active,> 30,–,–
O=C(Nc1ccc(OC(F)(F)F)cc1)N[C@H]1CC[C@H](Oc2ccc(F)cc2)CC1,–,–,0.7,–,–,2.7,15.3,Active,Active,7.4,1.7,3.3,Active,Active,9.2,inactive,Active,30,5,13.6
